BindingDB's records for doi:10.1016/j.bmc.2014.09.055 (University of Arizona, 2014)

Target: Melanocortin receptor 4 (Homo sapiens, UniProt P32245)
Assay: Displacement of Eu-DTPA-NDP-a-MSH chelate from human melanocortin-4 receptor expressed in HEK293 cells after 1 hr by competitive DELFIA assay
Summary of the method: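 HEK293 cells stably carrying hMC4R (pcDNA3.1) were grown in DMEM plus 10% FBS, seeded at 12,000 cells/well and cultured 3 days. Whole cells were competed with unlabeled ligand against 10 nM (final) Eu-DTPA-NDP-α-MSH in binding medium (DMEM, 1 mM 1,10-phenanthroline, bacitracin, leupeptin, 0.3% BSA) for 1 h at 37 °C, in quadruplicate. EC50 and Hill slope came from variable-slope sigmoidal fits.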

Melanocortin receptor 4, sequence (P32245 whole entry): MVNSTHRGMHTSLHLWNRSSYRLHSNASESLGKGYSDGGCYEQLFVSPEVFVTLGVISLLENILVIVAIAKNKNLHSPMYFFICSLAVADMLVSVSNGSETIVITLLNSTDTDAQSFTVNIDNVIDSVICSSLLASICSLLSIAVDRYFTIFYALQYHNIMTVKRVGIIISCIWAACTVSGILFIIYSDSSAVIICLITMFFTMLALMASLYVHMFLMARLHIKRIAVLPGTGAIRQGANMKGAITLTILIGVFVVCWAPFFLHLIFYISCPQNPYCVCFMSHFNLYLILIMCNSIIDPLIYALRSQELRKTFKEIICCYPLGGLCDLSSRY

Row | EC50 [nM] | SMILES
1 | 1.7 | CCCC[C@H](NC(=O)COCC(=O)NCCCOCCOCCOCCCNC(=O)COCC(=O)NCCCOCCOCCOCCCNC(=O)[C@H](Cc1c[nH]c2ccccc12)NC(=O)[C@H](CCCNC(=N)N)NC(=O)[C@@H](Cc1ccccc1)NC(=O)[C@H](Cc1cnc[nH]1)NC(=O)[C@H](CCC(=O)O)NC(=O)[C@H](CC(C)C)NC(=O)[C@H](CO)NC(C)=O)C(=O)N[C@H]1CC(=O)NCCCC[C@@H](C(N)=O)NC(=O)[C@H](Cc2c[nH]c3ccccc23)NC(=O)[C@H](CCCNC(=N)N)NC(=O)[C@@H](Cc2ccc3ccccc3c2)NC(=O)[C@H](Cc2cnc[nH]2)NC1=O
2 | 1.6 | CCCC[C@H](NC(=O)CNC(=O)[C@@H]1CCCN1C(=O)CNC(=O)[C@@H]1CCCN1C(=O)CNC(=O)[C@@H]1CCCN1C(=O)CNC(=O)[C@@H]1CCCN1C(=O)CNC(=O)[C@@H]1CCCN1C(=O)CNC(=O)[C@@H]1CCCN1C(=O)CNC(=O)[C@@H]1CCCN1C(=O)CNC(=O)[C@@H]1CCCN1C(=O)CNC(=O)[C@@H]1CCCN1C(=O)CNC(=O)[C@@H]1CCCN1C(=O)CNC(=O)[C@@H]1CCCN1C(=O)CNC(=O)[C@@H]1CCCN1C(=O)[C@H](Cc1c[nH]c2ccccc12)NC(=O)[C@H](CCCNC(=N)N)NC(=O)[C@@H](Cc1ccccc1)NC(=O)[C@H](Cc1cnc[nH]1)NC(=O)[C@H](CCC(=O)O)NC(=O)[C@H](CC(C)C)NC(=O)[C@H](CO)NC(C)=O)C(=O)N[C@H]1CC(=O)NCCCC[C@@H](C(N)=O)NC(=O)[C@H](Cc2c[nH]c3ccccc23)NC(=O)[C@H](CCCNC(=N)N)NC(=O)[C@@H](Cc2ccc3ccccc3c2)NC(=O)[C@H](Cc2cnc[nH]2)NC1=O
